Measured values pooled from the literature.
Mode: inhibitor
CDK5 with p35: Cyclin-dependent kinase 5, with p35 (CDK5, Homo sapiens, UniProt Q00535)
CDK5 with p25: Cyclin-dependent kinase 5, with p25 (CDK5, Homo sapiens, UniProt Q00535)

| Structure (SMILES) | target | effect on | technique | cells | concentration | inhibition |
| --- | --- | --- | --- | --- | --- | --- |
| CNCc1ccc(-c2cc(-c3nc(-c4ccc(S(=O)(=O)C(C)C)cc4)cnc3N)on2)cc1 | CDK5 with p35 | enzyme activity |  |  | 0.4 µM | 0% |
| CN1CC(Oc2cnc(C#N)cc2-c2ccn3nc(NC(=O)C4CC4)cc3c2)C1 | CDK5 with p25 | enzyme activity |  |  | 1 µM | 4% |
| COc1cc2ncnc(Nc3ccc(Oc4ccccc4)c(C)c3C)c2cc1OC | CDK5 with p35 | enzyme activity |  |  | 1 µM | -1% |
| Cc1ccc(Nc2nccc(N(C)c3ccc4c(C)n(C)nc4c3)n2)cc1S(N)(=O)=O | CDK5 with p25 | enzyme activity |  |  | 10 µM | 44% |
| Cc1ccc(-n2nc(C(C)(C)C)cc2NC(=O)Nc2ccc(OCCN3CCOCC3)c3ccccc23)cc1 | CDK5 with p35 | enzyme activity |  |  | 10 µM | -26% |
| COc1cc(-c2cc(-c3ccc(N4CCNCC4)cc3)cnc2C)cc(OC)c1OC | CDK5 with p25 | enzyme activity |  |  | 1 µM | 3% |
| CCN1CCN(Cc2ccc(NC(=O)c3ccc(C)c(Oc4ccnc5[nH]ccc45)c3)cc2C(F)(F)F)CC1 | Cyclin-dependent kinase 5 (CDK5, Homo sapiens, UniProt Q00535) | target engagement in cells | chemoproteomics | Huh-7 | 1 µM | -88.8% |
| CCOc1cc(-c2nncn2C)ccc1Nc1ncc2cc(C)nc(NCC(C)(C)C)c2n1 | CDK5 with p25 | enzyme activity | FRET |  | 1 µM | 49% |
| CN(C)C1CCN(CC#Cc2nn(C3CCCC3)c3nc(NCc4ccccc4)ncc23)C1 (centres unmarked) | CDK5 with p25 | enzyme activity | FRET |  | 10 µM | 3% |
| COc1cc2ncnc(Nc3ccc(Oc4ccccc4)cc3C)c2cc1OC | CDK5 with p25 | enzyme activity |  |  | 1 µM | 7% |
| CC[C@H](C)[C@H](NC(=O)[C@H](CCC(N)=O)NC(=O)[C@H](CC(C)C)NC(=O)[C@H](CCSC)NC(=O)[C@H](CCCCN)NC(=O)[C@H](CO)NC(=O)[C@H](CO)NC(=O)[C@H](CCSC)NC(=O)[C@H](CC(C)C)NC(=O)[C@H](CC(N)=O)NC(=O)[C@@H](NC(=O)[C@@H](NC(=O)[C@H](CO)NC(=O)[C@H](CC(C)C)NC(=O)[C@H](CS)NC(=O)[C@H](CCCNC(=N)N)NC(=O)[C@H](CC(=O)O)NC(=O)[C@H](Cc1c[nH]c2ccccc12)NC(=O)[C@H](Cc1ccccc1)NC(=O)[C@H](C)NC(=O)[C@H](CCC(=O)O)NC(=O)[C@@H](N)CCCCN)C(C)C)[C@@H](C)CC)C(=O)N[C@@H](CC(N)=O)C(=O)N[C@@H](C)C(=O)O | CDK5 with p25 | enzyme activity | radiometric |  | 10 µM | 13% |
